# Data reported in publication PMC3878182 (Xenobiotica; the fate of foreign compounds in biological …, 2013).
# Assays:
# [1] = Effect of inducer treatment on body and liver weights of rats; format: in vivo, Sprague-Dawley rats; details: i.p. inducer treatment
# [2] = system: liver tissue slices; assay: Liver slice viability; format: cell-based, Sprague-Dawley rats; details: 2 h
# How it was run: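 Liver slices came from adult rats, either naive or pretreated with PB or DEX, taken 24 h after the last dose into cold Krebs-Henseleit buffer, pH 7.5. Two slices per vial in 2 mL buffer received test compound (final 5 μM) or DMSO, 2 h, 37 °C, 5 % CO2/95 % air. LDH in medium and homogenate gave % release = A1×D1/(A1×D1+A2×D2); viable was <30 %.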
# [3] = system: CYP1A2; assay: Hepatic P450 transcript levels; format: in vivo, Sprague-Dawley rats
# [4] = system: liver tissue slices; assay: Enantioselective analysis; format: in vitro ADME, Sprague-Dawley rats; details: for Enantiomeric enrichment: liver slices from PB- and DEX-treated male and female rats incubated with racemic PCB 136
# How it was run: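 Liver slices from PB- or DEX-pretreated rats, two per vial in 2 mL K-H buffer, were incubated with racemic test compound (final 5 μM, from DMSO) for 2 h at 37 °C under 5% CO2/95% air in a dynamic system. Triplicate incubations were run per animal. Hydroxylated metabolites were methylated; atropisomers were separated on Chirasil-Dex (5-OH) or Cyclosil-B (4-OH) columns. EF = Area E(2)/(Area E(1) + Area E(2)).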
# [5] = system: hippocampal slice cultures; assay: LDH release in hippocampal slice cultures; format: cell-based, Sprague Dawley rats (PND4 pups); details: ethanol 200 mM, 14 d exposure
# How it was run: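 Hippocampi from PND4 pups of timed-pregnant Sprague Dawley rats were cultured as slices. From 5 DIV, racemic test compound or vehicle (0.1 % DMSO) was added to 1 mL medium, renewed every 2 days for 14 days. LDH release was measured with a membrane-integrity fluorescence kit. Mean ± SEM, n = 2 wells per group.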
# [6] = system: liver tissue slices; assay: Formation of hydroxylated PCB 136 metabolites in liver tissue slices; format: in vitro ADME, Sprague-Dawley rats; details: for Metabolite formation, slices / Metabolite formation, medium: 2 h; for Metabolite as percent of ΣOH-PCB: slices plus medium
# [7] = system: hippocampal slice cultures; assay: Propidium iodide; format: cell-based, Sprague Dawley rats (PND4 pups); details: glutamate 20 mM, positive control, 3 d exposure
# [8] = system: ryanodine receptor (RyR); details: enantioselective; ref Pessah et al., 2009; cited from earlier work
# [9] = DEX-treated female rats, PCB 136 5 μM (10 nmol)
# [10] = DEX-treated female rats, PCB 136 5 μM
# [11] = DEX-treated male rats, PCB 136 5 μM (10 nmol)
# [12] = DEX-treated male rats, PCB 136 5 μM
# [13] = PB-treated female rats, PCB 136 5 μM (10 nmol)
# [14] = PB-treated female rats, PCB 136 5 μM
# [15] = PB-treated male rats, PCB 136 5 μM (10 nmol)
# [16] = PB-treated male rats, PCB 136 5 μM (10 nmol), ND, not detected
# [17] = PB-treated male rats, PCB 136 5 μM
# [18] = naïve control (CTL) female rats, PCB 136 5 μM (10 nmol), ND, not detected
# [19] = naïve control (CTL) female rats, PCB 136 5 μM, ND, not detected
# [20] = naïve control (CTL) female rats
# [21] = naïve control (CTL) male rats, PCB 136 5 μM (10 nmol), ND, not detected
# [22] = naïve control (CTL) male rats, PCB 136 5 μM, ND, not detected
SMILES,Enantiomeric enrichment [4],"Metabolite formation, slices [6, 9]","Metabolite formation, slices [6, 10]",Metabolite as percent of ΣOH-PCB ([6]; DEX-treated female rats),"Metabolite formation, slices [6, 11]","Metabolite formation, slices [6, 12]",Metabolite as percent of ΣOH-PCB ([6]; DEX-treated male rats),"Metabolite formation, slices [6, 13]","Metabolite formation, slices [6, 14]",Metabolite as percent of ΣOH-PCB ([6]; PB-treated female rats),"Metabolite formation, slices [6, 15]","Metabolite formation, slices [6, 17]",Metabolite as percent of ΣOH-PCB ([6]; PB-treated male rats),further results
"C[C@@H]1C[C@H]2[C@@H]3CCC4=CC(=O)C=C[C@]4(C)[C@@]3(F)[C@@H](O)C[C@]2(C)[C@@]1(O)C(=O)CO [Dexamethasone (DEX), dexamethasone]",,,,,,,,,,,,,,Liver weight ([1]; female rats): 12.1 ± 0.2 g; Percent change in body weight ([1]; female rats): −12.0 ± 4.4 %; Liver weight ([1]; male rats): 16.8 ± 0.6 g; Percent change in body weight ([1]; male rats): −17.0 ± 0.7 %; LDH release ([2]; liver tissue slices from DEX pretreated female rats): 19.6 ± 10.4%; LDH release ([2]; liver tissue slices from DEX pretreated male rats): 10.4 ± 3.6%; CYP1A2 transcript level vs CTL ([3]; liver slices from female rats): not significantly changed; CYP1A2 transcript level vs CTL ([3]; liver slices from male rats): not changed
Oc1cc(Cl)c(-c2c(Cl)ccc(Cl)c2Cl)c(Cl)c1Cl [E(1)-4-OH-PCB],enriched,,,,,,,,,,,,,
"CCO [ethanol, reference compound]",,,,,,,,,,,,,,LDH release relative to vehicle controls [5]: significantly increased LDH release
"Oc1c(O)c(Cl)c(-c2c(Cl)ccc(Cl)c2Cl)c(Cl)c1Cl [4,5-diOH-PCB 136, 2,2′,3,3′,6,6′-hexachlorobiphenyl-4,5-diol]",,3 ± 1 pmol,0.1 ± 0.0 ng/mg protein,1.3 ± 0.3%,6 ± 2 pmol,0.1 ± 0.0 ng/mg protein,0.9 ± 0.3%,6 ± 3 pmol,0.1 ± 0.1 ng/mg protein,1.0 ± 0.4%,32 ± 15 pmol,0.6 ± 0.3 ng/mg protein,5.6 ± 3.6%,"Metabolite formation, medium [6, 16]: 24 ± 34 pmol; Metabolite level in tissue slices ([6]; tissue slices from CTL rats): below the detection limit"
"N[C@@H](CCC(=O)O)C(=O)O [glutamate, reference compound]",,,,,,,,,,,,,,PI uptake [7]: significantly increased PI uptake
"Oc1cc(Cl)c(-c2c(Cl)ccc(Cl)c2Cl)c(Cl)c1Cl [4-OH-PCB 136, 2,2′,3,3′,6,6′-hexachlorobiphenyl-4-ol]",,24 ± 19 pmol,0.5 ± 0.3 ng/mg protein,7.7 ± 3.5%,26 ± 5 pmol,0.4 ± 0.1 ng/mg protein,4.3 ± 0.7%,30 ± 4 pmol,0.7 ± 0.0 ng/mg protein,5.8 ± 1.0%,15 ± 5 pmol,0.3 ± 0.1 ng/mg protein,1.5 ± 0.2%,"4-OH-PCB 136 levels relative to 5-OH-PCB 136 levels (times higher) ([6]; liver slices from female CTL rats): approximately 3 times; Metabolite formation, slices [6, 18]: 33 ± 4 pmol; Metabolite formation, slices [6, 19]: 0.7 ± 0.1 ng/mg protein; Metabolite as percent of ΣOH-PCB [6, 20]: 75 ± 16%; Metabolite formation, slices [6, 21]: 60 ± 30 pmol; Metabolite formation, slices [6, 22]: 1.0 ± 0.5 ng/mg protein; Metabolite as percent of ΣOH-PCB ([6]; naïve control (CTL) male rats): 57 ± 5%"
"Oc1cc(Cl)c(Cl)c(-c2c(Cl)ccc(Cl)c2Cl)c1Cl [5-OH-PCB 136, 2,2′,3,3′,6,6′-hexachlorobiphenyl-5-ol]",,240 ± 110 pmol,4.9 ± 1.1 ng/mg protein,91 ± 4%,495 ± 95 pmol,7.7 ± 1.2 ng/mg protein,95 ± 1%,490 ± 100 pmol,11 ± 1.3 ng/mg protein,93 ± 1%,900 ± 220 pmol,16.0 ± 2.0 ng/mg protein,93 ± 4%,"Metabolite formation, medium ([6]; DEX-treated male rats, PCB 136 5 μM (10 nmol), ND, not detected): 80 ± 37 pmol; Metabolite formation, medium [6, 16]: 115 ± 22 pmol; Metabolite formation, slices [6, 18]: 12 ± 10 pmol; Metabolite formation, slices [6, 19]: 0.3 ± 0.2 ng/mg protein; Metabolite as percent of ΣOH-PCB [6, 20]: 25 ± 16%; Metabolite formation, slices [6, 21]: 50 ± 10 pmol; Metabolite formation, slices [6, 22]: 0.7 ± 0.2 ng/mg protein; Metabolite as percent of ΣOH-PCB ([6]; naïve control (CTL) male rats): 43 ± 5%; Enantiomeric fraction (EF) ([4]; liver slices from PB- and DEX-treated male and female rats, racemic PCB 136 5 μM, 2 h, EF = Area E(2)/(Area E(1) + Area E(2)), range over groups): 0.69–0.74"
Clc1ccc(Cl)c(-c2c(Cl)ccc(Cl)c2Cl)c1Cl [(−)-PCB 136],slightly enriched,,,,,,,,,,,,,Sensitization of RyR [8]: active
Oc1cc(Cl)c(Cl)c(-c2c(Cl)ccc(Cl)c2Cl)c1Cl [E(2)-5-OH-PCB],enriched to a similar extent,,,,,,,,,,,,,
